# Compound activity from PubChem BioAssay.
# Hits are enriched below; roughly 2.6% of the tested compounds scored in any of these assays.
# ABCB6 inh 2 – human ABCB6 transporter inhibition | K562-ABCB6 porphyrin accumulation, flow cytometry, 1 h; stronger effect = lower value | fluorescence ratio to DMSO, % at 10 µM | AID 602162 | Q9NP58 | 360,000 tested, 0.19% active;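 active = fluorescence ratio to DMSO below 75%, the collection mean minus 3 SD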;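 also: signal is porphyrin accumulated inside mitochondria; 100% equals median channel fluorescence of DMSO control wells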
# hiPSC survival – enhancers of human iPSC single-cell survival; hiPSC single-cell survival, ATPlite luminescence; 100% = ROCK inhibitor wells, 0% = DMSO; survival enhancement, % at 20 µM; 360,000 tested, 0.044% active; AID 602274; in the data active = survival enhancement above about 18%;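 also: cells exposed to compounds for 16 hours before the ATP read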
# MC4R ag barr – activates human MC4R beta-arrestin recruitment; AID 540308; 360,000 tested, 0.98% active; activation, % at 8.9 µM; P32245; U2OS MC4R beta-arrestin complementation, luminescence; percent of melanotan II response, DMSO zero;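 active = activation above a per-plate cutoff, the mean activation of sample wells on that plate plus 3 SD, cut at about 8% in these data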
# Target sequence (P32245 whole entry, looked up): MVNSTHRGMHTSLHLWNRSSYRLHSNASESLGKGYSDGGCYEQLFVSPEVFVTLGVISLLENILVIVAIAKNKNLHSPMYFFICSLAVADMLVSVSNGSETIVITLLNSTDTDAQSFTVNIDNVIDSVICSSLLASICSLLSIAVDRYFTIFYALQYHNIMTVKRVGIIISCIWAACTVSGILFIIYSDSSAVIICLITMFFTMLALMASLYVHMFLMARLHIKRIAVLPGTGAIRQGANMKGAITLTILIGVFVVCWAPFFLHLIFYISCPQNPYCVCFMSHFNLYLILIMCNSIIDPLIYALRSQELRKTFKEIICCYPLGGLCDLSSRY
# TbMetRS inhib – blocks T. brucei methionyl-tRNA synthetase activity. purified T. brucei MetRS, ATP depletion, Kinase-Glo luminescence. inhibition, % at 11.9 µM. 360,000 tested, 0.4% active;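 active = inhibition above a per-plate cutoff of the control wells' mean inhibition plus 3 SD, cut at about 5.5% in these data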;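 also: 0% = DMSO wells median and 100% = median of wells with control inhibitor compound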
#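 Material: parasite MetRS enzyme / Replication: singlicate, one well per compound / Signal: luminescence of leftover ATP / Schedule: 2 h aminoacylation at 25 °C after 15 min preincubation / Medium: HEPES-MgCl2-KCl buffer plus DTT, spermine, BSA, pyrophosphatase / Doses: 11.9 µM single point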
# MC4R antagonist – antagonists of human melanocortin 4 receptor (MC4R). P32245. 360,000 tested, 0.48% active. inhibition, % at 6.5 µM. MC4R-expressing cells, MTII-stimulated cAMP, LANCE TR-FRET;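 active = inhibition above its plate's cutoff, the mean of tested wells on that plate plus 3 SD, cut at about 29% in these data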;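 also: 0% = Melanotan II alone and 100% = Melanotan II plus saturating MCL0020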
#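 material = U2OS cells stably expressing human melanocortin 4 receptor (MC4R) | also added = Melanotan II challenge | dosing = single nominal compound dose of 6.5 µM | detection = TR-FRET with Eu-cAMP and labeled anti-cAMP, 671 nm | replication = singlicate | timing = compound 30 min, challenge 1 h, detection 1 h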
# Granule exo inh – lytic granule exocytosis inhibition | TALL-104 LAMP-1 surface exposure, flow cytometry; cells stimulated with thapsigargin and PMA | inhibition, % at 10 µM | 360,000 tested, 0.66% active;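 active = inhibition above about 55%, limit read from the data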
# TbMetRS confirm – Trypanosoma brucei MetRS inhibition confirmed; shares compounds with TbMetRS inhib; T. brucei MetRS enzyme, luminescence (ATP depletion); inhibition, % at 11.9 µM; 1,400 tested, 93% active; in the data active = inhibition above about 7%
# Jurkat tox – kills Jurkat cells in T. brucei MetRS counterscreen; shares compounds with TbMetRS inhib; Jurkat cells viability, ATP luminescence; inhibition, % at 8.3 µM; 1,400 tested, 12% active; in the data active = inhibition above about 15%;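 also: 0% = vehicle and 100% = reference inhibitor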
# TbMetRS FP orth – T. brucei MetRS inhibition, orthogonal assay; 1,400 tested, 44% active; AID 651607; shares compounds with TbMetRS inhib; inhibition, % at 11.9 µM; purified T. brucei MetRS, fluorescence polarization; in the data active = inhibition above about 17%;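 also: 0% = vehicle wells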
# Starred values were filed as active, the others as inactive; ? = inconclusive; / = not tested or not shown.
SMILES,ABCB6 inh 2,hiPSC survival,MC4R ag barr,TbMetRS inhib,MC4R antagonist,Granule exo inh,TbMetRS confirm,Jurkat tox,TbMetRS FP orth
O=C(CSCc1ccc([N+](=O)[O-])cc1)N/N=C/c1cccnc1,104,1,-1,9.2*,-4,-2,34*,-4,10
O=C(c1ccccc1)N1CCN=C1c1ccccc1,100,0,-2,0,-2,-1,/,/,/
CCOc1ccc(NC(=O)C(C)NC(=O)c2ccccc2Cl)cc1S(=O)(=O)N1CCCC1 (centres undefined),104,-1,0,-1,3,-4,/,/,/
Cn1nc(C(F)(F)F)c(-c2ccc(F)cc2)c1NC(=O)Nc1ccc(F)cc1,94,0,2,9.4*,2,7,21*,6,14
COc1ccc(-c2cn(CCC(=O)NCc3ccc(C)cc3)c(CCN)n2)cc1,98,-3,1,0,9,4,/,/,/
Cc1cccc(CCNS(=O)(=O)c2ccc3c(c2)CCN3C(=O)CCC(=O)O)c1,96,0,-1,-1,-8,-12,/,/,/
CO/N=C/c1ccc(N2CCCC2)c([N+](=O)[O-])c1,98,0,-2,0,-4,0,/,/,/
COCCCN1C(=O)C(CC(=O)NC2CCCCC2)CC(C(=O)N2CCCCCC2)=C1C (centres undefined),103,1,/,0,/,-9,/,/,/
Cc1ccccc1-n1cc(-c2ccc(Br)cc2)nc1SCC(N)=O,97,0,1,29*,11,8,39*,6,23*
Cc1ccc2[nH]c(=O)c(CN(Cc3ccccc3)C(=S)NCCCN(C)C)cc2c1,98,-2,-1,7.0*,16,2,17*,17*,10
COc1ccc(OC)c(C2=Nn3c(nnc3-c3cc(OC)c(OC)c(OC)c3)SC2)c1,100,5,0,0,-41,13,/,/,/
CN(CC(=O)Nc1ccc(Cl)c(C(F)(F)F)c1)C(=O)/C=C/c1cccs1,101,0,6,21*,-1,4,70*,5,41*
CC(OC(=O)CNC(=O)c1ccc(Cl)c([N+](=O)[O-])c1)C(=O)NC1CCCCC1C (centres undefined),102,0,-1,7.2*,13,7,26*,-1,13
O=C(O)[C@H]1CCCN1C(=O)c1ccccc1N1C(=O)[C@@H]2Cc3c([nH]c4ccccc34)C(c3cccc(Cl)c3)N2C1=O (some centres undefined),100,-2,0,8.3*,1,3,18*,4,8
CCOC(=O)CC(NC(=O)C1c2ccccc2Oc2ccccc21)c1ccccc1Cl (centres undefined),95,0,4,0,2,4,/,/,/
COc1cccc(-c2nc(-c3ccc(NC(=O)Cc4ccccc4OC)cc3)no2)c1,97,-3,2,-2,-6,4,/,/,/
Cc1nc2ncccn2c1-c1csc(Nc2ccccc2)n1,95,1,1,0,15,0,/,/,/
Brc1ccc(OCc2nc3ccccc3[nH]2)cc1,101,0,1,10*,17,3,16*,0,9
O=C(NCc1cc(Cl)cc(Cl)c1)c1ccc2sc([C@@H]3O[C@H](CO)[C@H](O)[C@H](O)[C@H]3O)nc2c1,95,3,-3,18*,16,-4,51*,-3,27*
CC(C)(C)c1ccc(OCCC(=O)NCC(c2cccs2)N2CCOCC2)cc1 (centres undefined),100,0,0,0,6,22,/,/,/
COc1cc(CNc2nc3ccccc3[nH]2)cc(OC)c1OC,100,1,-3,16*,-3,10,32*,11,9
COc1ccccc1C(=O)Nc1nnc(SCC(=O)Nc2ccc3c(c2)oc2ccccc23)s1,93,0,-2,0,10,2,/,/,/
CC(C)(C)[C@H]1C=C(C(=O)NCc2ccccc2)O[C@@H](OCCCCO)C1,100,7,3,0,5,10,/,/,/
O=[N+]([O-])c1ccc(N/N=C/c2c[nH]c3ccccc23)cc1,507,-2,-5,7.5*,3,10,12*,21*,55*
COc1cccc(C(=O)NN/C(C)=C/C(=O)C(F)(F)C(F)(F)C(F)(F)F)c1,102,2,-2,0,4,-2,/,/,/
SMILES,ABCB6 inh 2,hiPSC survival,MC4R ag barr,TbMetRS inhib,MC4R antagonist,Granule exo inh,TbMetRS confirm,Jurkat tox,TbMetRS FP orth
CN(C)S(=O)(=O)c1cccc(NC(=O)CSc2nc3ccccc3[nH]2)c1,93,-1,-1,6.2*,1,12,12*,12,5
O=C(NCc1nc2ccccc2[nH]1)C1=C[C@H](c2coc3ccccc3c2=O)C[C@H](OCCCCO)O1,97,1,-1,17*,1,-2,53*,-3,18*
O=C(COC(=O)c1nc(Cl)ccc1Cl)NCc1ccccc1,98,2,-1,-1,-4,?,/,/,/
COCCNC(=O)C1CCCN(Cc2ccc(C)cc2)CC1 (centres undefined),97,2,-1,1,5,-5,/,/,/
O=C(O)c1ccc(CSc2nnc(COc3ccc(Cl)cc3Cl)o2)cc1,102,1,-1,48*,6,-1,60*,9,35*
CC1CC(C)CN(c2ccc(C(=O)NCc3ccc4c(c3)OCO4)cc2[N+](=O)[O-])C1 (centres undefined),96,4,-1,-1,0,0,/,/,/
COc1ccc(C(O)P(=O)(OCC(C)C)OCC(C)C)c(OC)c1 (centres undefined),98,0,-1,0,3,2,/,/,/
CC1Cc2ccccc2N1CC(=O)Nc1ccc2c(c1)OCCCO2 (centres undefined),93,0,-2,0,-1,-5,/,/,/
N=c1sccn1CC(=O)NCc1ccc(Cl)cc1Cl,101,4,-2,29*,-5,0,51*,0,17
COC(=O)CC/C(O)=C1\C(=O)CC(C)(C)CC1=NCc1nc2ccccc2[nH]1,98,0,-2,48*,11,4,67*,-4,35*
CCOc1ccc(-n2c(SCC(=O)NCc3ccco3)nnc2-c2c[nH]c3ccccc23)cc1,99,0,1,12*,3,3,11*,2,7
COc1ccc(CCN=Cc2ccccc2O)cc1OC,98,0,0,-1,5,5,/,/,/
Nc1nc(Nc2ccccc2)nc2ccccc12,98,11,1,19*,-6,0,31*,20*,18*
